Source: ChEMBL document CHEMBL5724801, “EUbOPEN Chemogenomics Library - Multiplex” (2024)
Values joined by “and” are separate entries in the source; they are usually repeats but may differ in a detail not shown here. Equal values may be shown once.

Assays:
Fibroblast = test: Multiplex assay against human fibroblast; assay type: toxicity, cell-based
Summary of the method: (§1)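 Cells stained live at seeding with Hoechst33342, BioTracker Green Microtubule Cytoskeleton Dye, MitoTracker Red and Annexin V Alexa Fluor 680 were imaged on a CQ1 microscope at 37°C and 5% CO2 after compound addition. Their classification by CellPathfinder machine-learning gating ran from Hoechst high-intensity objects versus normal cells, to healthy, pyknosed or fragmented nuclei among normal cells, to mitotic or apoptotic among pyknosed cells. Tubulin, mitochondrial-mass and membrane-permeability phenotypes are per cents of healthy-nucleus cells.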

U2OS = test: Multiplex assay against U2OS; assay type: toxicity, cell-based; conditions: human; summary of the method: as §1
[1] = 12 h, 1 µM, compound concentration 1 uM
[2] = 12 h, 10 µM, compound concentration 10 uM
[3] = 24 h, 1 µM, compound concentration 1 uM
[4] = 24 h, 10 µM, compound concentration 10 uM
[5] = 48 h, 1 µM, compound concentration 1 uM
[6] = 48 h, 10 µM, compound concentration 10 uM

**Q.** For Cc1ccc(-c2ccc(F)cc2COc2ccc(CCC(=O)O)cc2)cc1, which “Population Apoptotic (%)” value (Fibroblast; [1]) is on record?
**A.** 42% and 37%

**Q.** What about the “Population Fragmented Nuclei (%)” value (Fibroblast; [1]) of the same compound?
**A.** 13% and 23%

**Q.** What about the “Population Healthy Nuclei (%)” value (Fibroblast; [1]) of the same compound?
**A.** 64% and 45%

**Q.** What about the “Population Mitotic Cells (%)” value (Fibroblast; [1]) of the same compound?
**A.** 57% and 62%

**Q.** What about the “Population Normal (%)” value (Fibroblast; [1]) of the same compound?
**A.** 99% and 93%

**Q.** And the “Population Pyknosed Nuclei (%)” value (Fibroblast; [1])?
**A.** 21% and 30%

**Q.** And the “Population Tubulin-Different-Phenotype (%)” value (Fibroblast; [1])?
**A.** 26%

**Q.** And the “Total Cell Count” value (Fibroblast; [1])?
**A.** 131 and 148

**Q.** And the “Population Apoptotic (%)” value (Fibroblast; [2])?
**A.** 19% and 31%

**Q.** What about the “Population Fragmented Nuclei (%)” value (Fibroblast; [2]) of the same compound?
**A.** 15% and 23%

**Q.** And the “Population Healthy Nuclei (%)” value (Fibroblast; [2])?
**A.** 67% and 51%

**Q.** What about the “Population Mitotic Cells (%)” value (Fibroblast; [2]) of the same compound?
**A.** 80% and 68%

**Q.** And the “Population Normal (%)” value (Fibroblast; [2])?
**A.** 99% and 93%

**Q.** And the “Population Pyknosed Nuclei (%)” value (Fibroblast; [2])?
**A.** 16% and 25%

**Q.** What about the “Population Tubulin-Different-Phenotype (%)” value (Fibroblast; [2]) of the same compound?
**A.** 23% and 38%

**Q.** What about the “Total Cell Count” value (Fibroblast; [2]) of the same compound?
**A.** 125 and 136

**Q.** What about the “Population Apoptotic (%)” value (Fibroblast; [3]) of the same compound?
**A.** 38% and 62%

**Q.** And the “Population Fragmented Nuclei (%)” value (Fibroblast; [3])?
**A.** 16% and 25%

**Q.** What about the “Population Healthy Nuclei (%)” value (Fibroblast; [3]) of the same compound?
**A.** 67% and 46%

**Q.** And the “Population Mitotic Cells (%)” value (Fibroblast; [3])?
**A.** 61% and 37%

**Q.** What about the “Population Normal (%)” value (Fibroblast; [3]) of the same compound?
**A.** 97% and 95%

**Q.** And the “Population Pyknosed Nuclei (%)” value (Fibroblast; [3])?
**A.** 15% and 27%

**Q.** And the “Population Tubulin-Different-Phenotype (%)” value (Fibroblast; [3])?
**A.** 23% and 33%

**Q.** And the “Total Cell Count” value (Fibroblast; [3])?
**A.** 136 and 139

**Q.** What about the “Population Apoptotic (%)” value (Fibroblast; [4]) of the same compound?
**A.** 47% and 46%

**Q.** And the “Population Fragmented Nuclei (%)” value (Fibroblast; [4])?
**A.** 9% and 26%

**Q.** What about the “Population Healthy Nuclei (%)” value (Fibroblast; [4]) of the same compound?
**A.** 75% and 53%

**Q.** And the “Population Mitotic Cells (%)” value (Fibroblast; [4])?
**A.** 52% and 53%

**Q.** And the “Population Normal (%)” value (Fibroblast; [4])?
**A.** 98% and 92%

**Q.** What about the “Population Pyknosed Nuclei (%)” value (Fibroblast; [4]) of the same compound?
**A.** 15% and 20%

**Q.** What about the “Population Tubulin-Different-Phenotype (%)” value (Fibroblast; [4]) of the same compound?
**A.** 20% and 55%

**Q.** And the “Total Cell Count” value (Fibroblast; [4])?
**A.** 127 and 136

**Q.** And the “Population Apoptotic (%)” value (Fibroblast; [5])?
**A.** 56% and 69%

**Q.** And the “Population Fragmented Nuclei (%)” value (Fibroblast; [5])?
**A.** 21% and 29%

**Q.** What about the “Population Healthy Nuclei (%)” value (Fibroblast; [5]) of the same compound?
**A.** 62% and 55%

**Q.** And the “Population Mitotic Cells (%)” value (Fibroblast; [5])?
**A.** 43% and 30%

**Q.** What about the “Population Normal (%)” value (Fibroblast; [5]) of the same compound?
**A.** 96%

**Q.** And the “Population Pyknosed Nuclei (%)” value (Fibroblast; [5])?
**A.** 15%

**Q.** What about the “Population Tubulin-Different-Phenotype (%)” value (Fibroblast; [5]) of the same compound?
**A.** 24% and 46%

**Q.** What about the “Total Cell Count” value (Fibroblast; [5]) of the same compound?
**A.** 150 and 155

**Q.** What about the “Population Apoptotic (%)” value (Fibroblast; [6]) of the same compound?
**A.** 72% and 48%

**Q.** What about the “Population Fragmented Nuclei (%)” value (Fibroblast; [6]) of the same compound?
**A.** 11% and 30%

**Q.** What about the “Population Healthy Nuclei (%)” value (Fibroblast; [6]) of the same compound?
**A.** 78% and 45%

**Q.** And the “Population Mitotic Cells (%)” value (Fibroblast; [6])?
**A.** 27% and 51%

**Q.** What about the “Population Normal (%)” value (Fibroblast; [6]) of the same compound?
**A.** 96% and 92%

**Q.** What about the “Population Pyknosed Nuclei (%)” value (Fibroblast; [6]) of the same compound?
**A.** 9% and 23%

**Q.** And the “Total Cell Count” value (Fibroblast; [6])?
**A.** 121 and 140

**Q.** What about the “Population Apoptotic (%)” value (U2OS; [1]) of the same compound?
**A.** 75% and 100%

**Q.** And the “Population Fragmented Nuclei (%)” value (U2OS; [1])?
**A.** 22% and 17%

**Q.** What about the “Population Healthy Nuclei (%)” value (U2OS; [1]) of the same compound?
**A.** 71% and 74%

**Q.** And the “Population Hoechst High Intensity Objects (%)” value (U2OS; [1])?
**A.** 2%

**Q.** What about the “Population Mitochondria Different-Phenotype (%)” value (U2OS; [1]) of the same compound?
**A.** 3% and 0%

**Q.** What about the “Population Mitotic Cells (%)” value (U2OS; [1]) of the same compound?
**A.** 25% and 0%

**Q.** And the “Population Normal (%)” value (U2OS; [1])?
**A.** 97%

**Q.** And the “Total Cell Count” value (U2OS; [1])?
**A.** 277 and 135

**Q.** What about the “Population Apoptotic (%)” value (U2OS; [2]) of the same compound?
**A.** 75% and 83%

**Q.** What about the “Population Fragmented Nuclei (%)” value (U2OS; [2]) of the same compound?
**A.** 31% and 14%

**Q.** And the “Population Healthy Nuclei (%)” value (U2OS; [2])?
**A.** 61% and 75%

**Q.** And the “Population Hoechst High Intensity Objects (%)” value (U2OS; [2])?
**A.** 1% and 2%

**Q.** What about the “Population Mitochondria Different-Phenotype (%)” value (U2OS; [2]) of the same compound?
**A.** 2%

**Q.** And the “Population Mitotic Cells (%)” value (U2OS; [2])?
**A.** 25% and 16%

**Q.** And the “Population Normal (%)” value (U2OS; [2])?
**A.** 98% and 97%

**Q.** What about the “Total Cell Count” value (U2OS; [2]) of the same compound?
**A.** 238 and 123

**Q.** What about the “Population Apoptotic (%)” value (U2OS; [3]) of the same compound?
**A.** 90% and 100%

**Q.** And the “Population Fragmented Nuclei (%)” value (U2OS; [3])?
**A.** 21% and 20%

**Q.** What about the “Population Healthy Nuclei (%)” value (U2OS; [3]) of the same compound?
**A.** 69% and 70%

**Q.** What about the “Population Hoechst High Intensity Objects (%)” value (U2OS; [3]) of the same compound?
**A.** 2% and 1%

**Q.** What about the “Population Mitochondria Different-Phenotype (%)” value (U2OS; [3]) of the same compound?
**A.** 2% and 0%

**Q.** And the “Population Mitotic Cells (%)” value (U2OS; [3])?
**A.** 10% and 0%

**Q.** And the “Population Normal (%)” value (U2OS; [3])?
**A.** 97% and 98%

**Q.** And the “Total Cell Count” value (U2OS; [3])?
**A.** 340 and 175

**Q.** What about the “Population Apoptotic (%)” value (U2OS; [4]) of the same compound?
**A.** 94% and 93%

**Q.** What about the “Population Fragmented Nuclei (%)” value (U2OS; [4]) of the same compound?
**A.** 26% and 22%

**Q.** What about the “Population Healthy Nuclei (%)” value (U2OS; [4]) of the same compound?
**A.** 67%

**Q.** What about the “Population Hoechst High Intensity Objects (%)” value (U2OS; [4]) of the same compound?
**A.** 1% and 2%

**Q.** What about the “Population Mitochondria Different-Phenotype (%)” value (U2OS; [4]) of the same compound?
**A.** 3% and 4%

**Q.** What about the “Population Mitotic Cells (%)” value (U2OS; [4]) of the same compound?
**A.** 5% and 6%
